# Experimental data reported in BindingDB's records for doi:10.1021/jm00089a014 (Genentech, 1992).
# Where a SMILES comes first, the peptide text is derived from it. Bridges are numbered along the chain shown (N, C = ends). [ ]: non-standard residue; d: D form.
# Molecular target: Integrin alpha-IIb/beta-3 (Homo sapiens, UniProt P08514+P05106)
# Assay: Inhibition of ADP-induced platelet aggregation in human platelet-rich plasma
# How it was run: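 Human blood drawn into 3.8% sodium citrate (9:1); PRP from 180g spin, 12 min, 22 °C; count adjusted to 3 × 10^8/mL with PPP. PRP preincubated with test sample 5 min at 37 °C in aggregometer, then ADP 17.2 µM final. Inhibition from transmittance change at 5 min versus no-sample maximum; 12-14 concentrations over ~200-fold range; IC50 by four-parameter fit; n ≥ 3.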
# Sequence of Integrin alpha-IIb/beta-3 (P05106 27-788 limits assumed): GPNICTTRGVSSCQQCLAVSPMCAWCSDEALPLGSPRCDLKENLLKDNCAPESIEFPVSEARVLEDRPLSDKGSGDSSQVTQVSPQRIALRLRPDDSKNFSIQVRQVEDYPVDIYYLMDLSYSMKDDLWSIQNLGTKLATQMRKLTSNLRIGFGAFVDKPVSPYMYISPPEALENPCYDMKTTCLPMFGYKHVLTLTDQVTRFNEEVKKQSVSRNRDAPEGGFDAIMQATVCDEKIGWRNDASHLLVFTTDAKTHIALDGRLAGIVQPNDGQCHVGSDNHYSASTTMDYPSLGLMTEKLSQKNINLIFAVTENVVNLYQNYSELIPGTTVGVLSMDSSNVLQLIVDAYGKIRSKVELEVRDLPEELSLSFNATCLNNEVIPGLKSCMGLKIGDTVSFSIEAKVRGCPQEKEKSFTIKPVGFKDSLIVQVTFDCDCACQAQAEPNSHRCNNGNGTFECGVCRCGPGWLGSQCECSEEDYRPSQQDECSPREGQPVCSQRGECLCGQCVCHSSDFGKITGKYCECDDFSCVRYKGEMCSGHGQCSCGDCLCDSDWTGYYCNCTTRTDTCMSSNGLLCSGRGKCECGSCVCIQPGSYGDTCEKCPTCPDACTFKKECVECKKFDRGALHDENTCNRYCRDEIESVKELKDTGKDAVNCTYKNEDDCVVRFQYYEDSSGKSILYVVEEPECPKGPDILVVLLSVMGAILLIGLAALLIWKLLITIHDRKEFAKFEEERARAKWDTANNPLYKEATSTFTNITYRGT
# Sequence of Integrin alpha-IIb/beta-3 (P08514 32-887 limits assumed): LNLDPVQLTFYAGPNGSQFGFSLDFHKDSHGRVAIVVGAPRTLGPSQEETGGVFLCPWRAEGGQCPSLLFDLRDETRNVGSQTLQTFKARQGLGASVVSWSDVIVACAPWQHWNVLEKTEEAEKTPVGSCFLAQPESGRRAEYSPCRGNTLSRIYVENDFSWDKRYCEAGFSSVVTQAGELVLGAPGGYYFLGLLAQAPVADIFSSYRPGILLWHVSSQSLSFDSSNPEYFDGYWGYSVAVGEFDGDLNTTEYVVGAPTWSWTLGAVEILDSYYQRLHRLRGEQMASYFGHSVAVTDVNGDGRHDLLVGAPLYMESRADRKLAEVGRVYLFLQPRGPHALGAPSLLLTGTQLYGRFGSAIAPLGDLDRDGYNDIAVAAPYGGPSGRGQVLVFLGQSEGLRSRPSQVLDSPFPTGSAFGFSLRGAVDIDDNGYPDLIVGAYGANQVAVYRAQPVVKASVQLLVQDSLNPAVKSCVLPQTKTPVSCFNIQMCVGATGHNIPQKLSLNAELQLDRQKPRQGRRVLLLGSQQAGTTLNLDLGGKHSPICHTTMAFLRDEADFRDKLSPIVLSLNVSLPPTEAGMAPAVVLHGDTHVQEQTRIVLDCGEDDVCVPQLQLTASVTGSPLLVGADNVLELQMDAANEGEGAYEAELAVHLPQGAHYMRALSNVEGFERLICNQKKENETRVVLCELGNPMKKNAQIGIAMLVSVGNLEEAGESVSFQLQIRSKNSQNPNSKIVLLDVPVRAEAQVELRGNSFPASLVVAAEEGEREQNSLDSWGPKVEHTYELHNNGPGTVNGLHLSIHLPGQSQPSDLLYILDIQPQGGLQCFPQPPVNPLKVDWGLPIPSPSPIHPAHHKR
# Sequence of Integrin alpha-IIb/beta-3 (P08514 891-1039 limits assumed): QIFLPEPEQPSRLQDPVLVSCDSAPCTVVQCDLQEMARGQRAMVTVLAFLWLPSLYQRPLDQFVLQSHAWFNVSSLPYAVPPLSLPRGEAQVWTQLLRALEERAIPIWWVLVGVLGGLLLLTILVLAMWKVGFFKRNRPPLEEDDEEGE
row,SMILES,IC50 [nM]
1,N=C(N)NCCC[C@@H]1NC(=O)CNC(=O)CSC[C@@H](C(N)=O)NC(=O)[C@H](CC(=O)O)NC(=O)CNC1=O ({CH2CO}-GRGDC-NH2; thioether N-5),150000
2,N=C(N)NCCC[C@@H]1NC(=O)CNC(=O)CSC[C@@H](C(=O)O)NC(=O)[C@H](CC(=O)O)NC(=O)CNC1=O ({CH2CO}-GRGDC-OH; thioether N-5),5000
3,N=C(N)NCCC[C@@H]1NC(=O)[C@@H]2CCCN2C(=O)CSC[C@@H](C(=O)O)NC(=O)[C@H](CC(=O)O)NC(=O)CNC1=O ({CH2CO}-PRGDC-OH; thioether N-5),430
4,N=C(N)NCCC[C@@H]1NC(=O)CSC[C@@H](C(=O)O)NC(=O)[C@H](CC(=O)O)NC(=O)CNC1=O ({CH2CO}-RGDC-OH; thioether N-4),> 2000
5,N=C(N)NCCC[C@@H]1NC(=O)[C@H]2CCCN2C(=O)CSC[C@@H](C(=O)O)NC(=O)[C@H](CC(=O)O)NC(=O)CNC1=O ({CH2CO}-[dP]RGDC-OH; thioether N-5),1960

# Continued, values first:
row,IC50 [nM],SMILES
1,590,C[C@@H]1NC(=O)CSC[C@@H](C(=O)O)NC(=O)[C@H](CC(=O)O)NC(=O)CNC(=O)[C@H](CCCNC(=N)N)NC1=O ({CH2CO}-ARGDC-OH; thioether N-5)
2,310,N=C(N)NCCC[C@@H]1NC(=O)[C@H](CC(N)=O)NC(=O)CSC[C@@H](C(=O)O)NC(=O)[C@H](CC(=O)O)NC(=O)CNC1=O ({CH2CO}-NRGDC-OH; thioether N-5)
3,700,N=C(N)NCCC[C@@H]1NC(=O)[C@H](Cc2ccc(O)cc2)NC(=O)CSC[C@@H](C(N)=O)NC(=O)[C@H](CC(=O)O)NC(=O)CNC1=O ({CH2CO}-YRGDC-NH2; thioether N-5)
4,150,N=C(N)NCCC[C@@H]1NC(=O)[C@H](Cc2ccc(O)cc2)NC(=O)CSC[C@@H](C(=O)O)NC(=O)[C@H](CC(=O)O)NC(=O)CNC1=O ({CH2CO}-YRGDC-OH; thioether N-5)
5,4000,C[C@H]1NC(=O)CSC[C@@H](C(=O)O)NC(=O)[C@H](CC(=O)O)NC(=O)CNC(=O)[C@H](CCCNC(=N)N)NC1=O ({CH2CO}-[dA]RGDC-OH; thioether N-5)
6,3450,N=C(N)NCCC[C@@H]1NC(=O)[C@@H](Cc2ccc(O)cc2)NC(=O)CSC[C@@H](C(=O)O)NC(=O)[C@H](CC(=O)O)NC(=O)CNC1=O ({CH2CO}-[dY]RGDC-OH; thioether N-5)
